Here are results for 14 compounds from ChEMBL document CHEMBL4732107, “Synthesis and anticancer activity evaluation of naphthalene-substituted triazole spirodienones” (Eur J Med Chem, 2021).

The test system of the first experiment is MDA-MB-231. In words: Antiproliferative activity against human MDA-MB-231 cells assessed as reduction in cell viability measured after 5 days by beckman coulter counting method. It is filed as functional, cell-based. Particulars: MDA-MB-231, 120 h.
As a reminder, the IC50 is the midpoint of a concentration-inhibition curve. On to `Cc1ccc(-n2nc(-c3ccc4ccccc4c3)nc2N2CCOC23C=CC(=O)C=C3)cc1`, for which the 50% inhibitory concentration (IC50) was found to be 160 nM.

Turning to `CC1CN(c2nc(-c3ccc4ccccc4c3)nn2-c2ccccc2)C2(C=CC(=O)C=C2)O1` (configuration not stated), the IC50 is 130 nM.

With `Cc1ccc(-n2nc(-c3cccc4ccccc34)nc2N2CCOC23C=CC(=O)C=C3)cc1`, the half-maximal inhibitory concentration (IC50) turned out to be 260 nM.

As for `O=C1C=CC2(C=C1)OCC(=O)N2c1nc(-c2ccc3ccccc3c2)nn1-c1ccc(C(F)(F)F)cc1`, the half-inhibitory concentration (IC50) stood at 70 nM.

In the case of `CC1OC2(C=CC(=O)C=C2)N(c2nc(-c3ccc4ccccc4c3)nn2-c2ccccc2)C1=O` (configuration not stated), the IC50 turned out to be 70 nM.

`O=C1C=CC2(C=C1)OCC(=O)N2c1nc(-c2ccc3ccccc3c2)nn1-c1ccccc1`: the 50% inhibitory concentration (IC50) was 70 nM.

On to `CC1OC2(C=CC(=O)C=C2)N(c2nc(-c3cccc4ccccc34)nn2-c2ccccc2)C1=O` (configuration not stated), for which the IC50 was determined as 100 nM.

Turning to `O=C1C=CC2(C=C1)OCC(=O)N2c1nc(-c2ccc3ncccc3c2)nn1-c1ccccc1`, the concentration for half-maximal inhibition (IC50) worked out at 50 nM.

In the case of `O=C1C=CC2(C=C1)OCC(=O)N2c1nc(-c2ccc(F)c3ccccc23)nn1-c1ccccc1`, the IC50 is 80 nM.

In the case of `O=C1C=CC2(C=C1)OCC(=O)N2c1nc(-c2ccc3ccccc3c2)nn1-c1ccc(Cl)cc1`, the IC50 is 70 nM.

Take `O=C1C=CC2(C=C1)OCC(=O)N2c1nc(-c2ccc3c(c2)OCCO3)nn1-c1ccccc1`: the 50% inhibitory concentration (IC50) came to 100 nM.

Consider `Cc1ccc(-n2nc(-c3cccc4ccccc34)nc2N2C(=O)COC23C=CC(=O)C=C3)cc1`, for which the IC50 came out at 40 nM.

Consider `O=C1C=CC2(C=C1)OCC(=O)N2c1nc(-c2cccc(Cl)c2)nn1-c1ccccc1`, for which the IC50 was 0.8 nM.

Turning to `Cc1ccccc1-n1nc(-c2cccc3ccccc23)nc1N1C(=O)COC12C=CC(=O)C=C2`, the half-maximal inhibitory concentration (IC50) was found to be 120 nM.

Another experiment deals with HeLa. In words: Antiproliferative activity against human HeLa cells assessed as reduction in cell viability measured after 5 days by beckman coulter counting method. It is filed as functional, cell-based. Particulars: 120 h.
Consider `Cc1ccc(-n2nc(-c3ccc4ccccc4c3)nc2N2CCOC23C=CC(=O)C=C3)cc1`, for which the IC50 was found to be 520 nM.

`CC1CN(c2nc(-c3ccc4ccccc4c3)nn2-c2ccccc2)C2(C=CC(=O)C=C2)O1` (configuration not stated): the half-inhibitory concentration (IC50) came out at 260 nM.

With `Cc1ccc(-n2nc(-c3cccc4ccccc34)nc2N2CCOC23C=CC(=O)C=C3)cc1`, the half-maximal inhibitory concentration (IC50) amounted to 570 nM.

Turning to `O=C1C=CC2(C=C1)OCC(=O)N2c1nc(-c2ccc3ccccc3c2)nn1-c1ccc(C(F)(F)F)cc1`, the IC50 amounted to 390 nM.

With `CC1OC2(C=CC(=O)C=C2)N(c2nc(-c3ccc4ccccc4c3)nn2-c2ccccc2)C1=O` (configuration not stated), the IC50 was determined as 120 nM.

For `O=C1C=CC2(C=C1)OCC(=O)N2c1nc(-c2ccc3ccccc3c2)nn1-c1ccccc1`, the IC50 came out at 120 nM.

Take `CC1OC2(C=CC(=O)C=C2)N(c2nc(-c3cccc4ccccc34)nn2-c2ccccc2)C1=O` (configuration not stated): the IC50 was 110 nM.

As for `O=C1C=CC2(C=C1)OCC(=O)N2c1nc(-c2ccc3ncccc3c2)nn1-c1ccccc1`, the IC50 was determined as 110 nM.

`O=C1C=CC2(C=C1)OCC(=O)N2c1nc(-c2ccc(F)c3ccccc23)nn1-c1ccccc1`: the IC50 was found to be 200 nM.

For `O=C1C=CC2(C=C1)OCC(=O)N2c1nc(-c2ccc3ccccc3c2)nn1-c1ccc(Cl)cc1`, the IC50 was 720 nM.

For the compound `O=C1C=CC2(C=C1)OCC(=O)N2c1nc(-c2ccc3c(c2)OCCO3)nn1-c1ccccc1`, the IC50 amounted to 70 nM.

On to `Cc1ccc(-n2nc(-c3cccc4ccccc34)nc2N2C(=O)COC23C=CC(=O)C=C3)cc1`, for which the IC50 worked out at 140 nM.

Consider `O=C1C=CC2(C=C1)OCC(=O)N2c1nc(-c2cccc(Cl)c2)nn1-c1ccccc1`, for which the concentration for half-maximal inhibition (IC50) stood at 45.3 nM.

For the compound `Cc1ccccc1-n1nc(-c2cccc3ccccc23)nc1N1C(=O)COC12C=CC(=O)C=C2`, the IC50 is 100 nM.

Another experiment concerns MCF7. In words: Antiproliferative activity against human MCF7 cells assessed as reduction in cell viability measured after 5 days by beckman coulter counting method. The class given is functional, cell-based. Particulars: MCF7, 120 h. Summed up: (§1)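 Cells kept in DMEM with 10% FBS, 4 mM glutamine, 1 mM sodium pyruvate, penicillin/streptomycin and amphotericin, at 37 °C in 5% CO2. Seeded at 20,000 per well, then exposed to 5 concentrations for 5 days, with DMSO as vehicle. Viable cells counted on a cell viability analyzer. Viability expressed as treated/vehicle count, and IC50 taken from dose-response curves.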
Regarding `O=C1C=CC2(C=C1)OCC(=O)N2c1nc(-c2cccc(Cl)c2)nn1-c1ccccc1`, the IC50 was 4.11 nM.

The subject of the next experiment is A549. In words: Antiproliferative activity against human A549 cells assessed as reduction in cell viability measured after 5 days by beckman coulter counting method. The class given is functional, cell-based. Particulars: A549, 120 h. Summed up: as §1
Regarding `Cc1ccc(-n2nc(-c3ccc4ccccc4c3)nc2N2CCOC23C=CC(=O)C=C3)cc1`, the IC50 came out at 2000 nM.

With `CC1CN(c2nc(-c3ccc4ccccc4c3)nn2-c2ccccc2)C2(C=CC(=O)C=C2)O1` (configuration not stated), the concentration for half-maximal inhibition (IC50) was found to be 320 nM.

Consider `Cc1ccc(-n2nc(-c3cccc4ccccc34)nc2N2CCOC23C=CC(=O)C=C3)cc1`, for which the 50% inhibitory concentration (IC50) was 1520 nM.

With `O=C1C=CC2(C=C1)OCC(=O)N2c1nc(-c2ccc3ccccc3c2)nn1-c1ccc(C(F)(F)F)cc1`, the IC50 was determined as 460 nM.

Turning to `CC1OC2(C=CC(=O)C=C2)N(c2nc(-c3ccc4ccccc4c3)nn2-c2ccccc2)C1=O` (configuration not stated), the 50% inhibitory concentration (IC50) is 310 nM.

As to `O=C1C=CC2(C=C1)OCC(=O)N2c1nc(-c2ccc3ccccc3c2)nn1-c1ccccc1`, the concentration for half-maximal inhibition (IC50) turned out to be 140 nM.

For the compound `CC1OC2(C=CC(=O)C=C2)N(c2nc(-c3cccc4ccccc34)nn2-c2ccccc2)C1=O` (configuration not stated), the IC50 worked out at 180 nM.

In the case of `O=C1C=CC2(C=C1)OCC(=O)N2c1nc(-c2ccc3ncccc3c2)nn1-c1ccccc1`, the half-inhibitory concentration (IC50) worked out at 170 nM.

On to `O=C1C=CC2(C=C1)OCC(=O)N2c1nc(-c2ccc(F)c3ccccc23)nn1-c1ccccc1`, for which the IC50 came out at 320 nM.

As to `O=C1C=CC2(C=C1)OCC(=O)N2c1nc(-c2ccc3ccccc3c2)nn1-c1ccc(Cl)cc1`, the concentration for half-maximal inhibition (IC50) was found to be 400 nM.

As to `O=C1C=CC2(C=C1)OCC(=O)N2c1nc(-c2ccc3c(c2)OCCO3)nn1-c1ccccc1`, the half-inhibitory concentration (IC50) came out at 170 nM.

As to `O=C1C=CC2(C=C1)OCC(=O)N2c1nc(-c2cccc(Cl)c2)nn1-c1ccccc1`, the half-maximal inhibitory concentration (IC50) was 25.2 nM.

Consider `Cc1ccccc1-n1nc(-c2cccc3ccccc23)nc1N1C(=O)COC12C=CC(=O)C=C2`, for which the half-inhibitory concentration (IC50) was determined as 130 nM.
